Compound activity from PubChem.
Runt-CBFb FRET: inhibitors of human RUNX1 Runt domain binding to CBFb; Cerulean-Runt/Venus-CBFb FRET ratio 530/480, 1 h; inhibition, % at 20 µM; 0.46% of 220,000 active; AID 1496;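 active means inhibition over about 50% at 20 µM in the single-dose screen, limit read from the data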;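 further: 0% = DMSO wells and 100% = excess unlabeled CBFb competitor control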
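test system = Cerulean-Runt domain fusion protein, energy donor | probe or stimulus = Venus-CBFb binding partner, 100 nM | incubation = two 1 h room-temperature incubations shielded from light | detection = fluorescence energy transfer, 422 nm excitation, 530/480 nm emission | measure = loss of energy transfer signal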
AI-2 QS mod: Vibrio harveyi AI-2 quorum sensing modulation. Vibrio harveyi JMH597 AI-2 luminescence/OD600 ratio, 9 h; hits give low values; strain lacks LuxN and CqsS sensors; 0 = neutral-control median. activity change, % at 7.5 µM. 0.4% of 300,000 active. AID 2094; in the data active means activity change below about -75%, passing the limit was not always enough;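 further: luminescence divided by OD600 gain over 9 h not by final OD600 alone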
Wee1 degr inh: blocks degradation of human Wee1 kinase. P30291. HeLa Luc-Wee1K328M stability, luciferase luminescence; 100% = proteasome inhibitor MG132 effect. reporter increase, % at 5 µM. 1.2% of 220,000 active. AID 1321;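 active means activation above the mean of all tested compounds plus 3 SD, set per screening run, cut at about 8.8% in these data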;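 further: cells exposed to compound for 20 h before luminescence read; 0% = DMSO alone and 100% = MG132 at 30 µM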
proKLK7 act: proKLK7 (human) activation, primary screen; AID 652039; P49862; activation, % at 7 µM; 0.9% of 370,000 active; purified proKLK7, EDANS-DABCYL substrate fluorescence; 100% is mature enzyme control, 0% vehicle;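 active means activation above the mean of all tested compounds plus 3 SD, computed per campaign excluding outliers beyond control limits, cut at about 13% in these data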
Target sequence (P49862 whole entry, looked up): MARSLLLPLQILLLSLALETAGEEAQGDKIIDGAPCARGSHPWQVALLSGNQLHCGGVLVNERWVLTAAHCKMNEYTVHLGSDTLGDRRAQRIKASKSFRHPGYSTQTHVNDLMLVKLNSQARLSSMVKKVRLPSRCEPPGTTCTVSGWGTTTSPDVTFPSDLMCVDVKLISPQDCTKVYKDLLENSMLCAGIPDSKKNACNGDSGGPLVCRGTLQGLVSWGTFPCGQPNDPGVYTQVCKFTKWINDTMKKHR
RanGTP-Impb inh: disruptors of Ran-importin-beta complex formation – biochemical, FRET, CFP-Ran, YFP-importin-beta, homogeneous, primary screen; cell-free CFP-Ran/YFP-importin-beta FRET ratio; inhibition, % (test concentration not listed); 1.1% of 300,000 active;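 active means more than half of the replicate wells show a fall in the fluorescence ratio signal beyond about 16%, limit read from the data, passing the limit was not always enough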;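 further: 0% = DMSO wells and 100% = Ran loaded with GDP instead of GTP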
Runt-SMMHC FRET: Runt domain-CBFb-SMMHC interaction inhibition; Q01196+Q13951; Cerulean-Runt/Venus-CBFb-SMMHC FRET ratio 530/480, 1 h; inhibition, % at 20 µM; 0.74% of 220,000 active; AID 1434;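 active means mean inhibition across duplicate retests at 20 µM reaching about 50%, limit read from the data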;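 further: 0% = DMSO wells and 100% = wells with excess untagged CBFb-SMMHC; inhibitors lower the FRET ratio by blocking Runt binding to CBFb-SMMHC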
Starred values were filed as active, the others as inactive; ? = inconclusive; / = no result given. Compounds with a hit are over-represented: about 2.9% of the library has one in this group of screens.

SMILES	Runt-CBFb FRET	AI-2 QS mod	Wee1 degr inh	proKLK7 act	RanGTP-Impb inh	Runt-SMMHC FRET
O=C(NCc1ccon1)C1CCC(=O)N(CCc2ccc(Cl)cc2)C1 (configuration not stated)	/	11.2	/	-0.5	5.1	/
COc1ccc(C2C(C#N)=C(N)Oc3cccc(O)c32)cc1 (configuration not stated)	/	-0.6	/	0.7	51.3*	/
O=C(NCc1nc(-c2ccccc2)no1)c1cccs1	2.5	-78.8*	3.3	-0.1	?	-0.2
COc1ccc(OC)c(NS(=O)(=O)Cc2ccccc2)c1	0.9	16.3	-1.9	/	4.4	-4.2
COc1ccc(/C=N/Nc2ccc(C(=O)O)cc2)cc1Br	-1.9	-96.1*	-0.7	0.6	?	-1.4
O=C(COC(=O)/C=C/c1ccccc1Cl)NC1CCCCCC1	-1.1	3.3	1.6	0.4	0.9	-1.0
O=C(Cc1ccc(Cl)cc1)Nc1ccc(NC(=O)c2cccs2)cc1	0.3	24.6	9.7*	2.5	/	4.3
Cn1c(=O)[nH]c(=O)c2cc(C(=O)c3cc(F)ccc3O)cnc21	1.3	3.7	10.1*	10.1	-6.0	-3.0
Cn1c(N)c(C(=O)COC(=O)C2(c3ccc(Cl)cc3)CCCC2)c(=O)n(C)c1=O	-1.7	-4.9	-1.8	1.6	2.4	-7.9
CN(C)CCNc1ccc(CO)c2sc3ccc(O)cc3c(=O)c12	/	/	/	0.5	/	/
C#CCNC(=O)C[C@H]1C[C@@]2(C(=O)OC)C(=C[C@H](C(C)C)O[C@@H]2C2CC2)N(CCCCCCCC)C1=O	/	/	/	-0.4	/	/
O=C(O)c1ccc[n+](Cc2ccc([N+](=O)[O-])cc2)c1	/	22.6	/	-0.5	12.3*	/
NS(=O)(=O)c1ccc(NC(=O)COC(=O)Cn2cnc3ccccc3c2=O)cc1	/	/	/	-0.6	/	/
O=C(CSc1nc2ccccc2[nH]1)NN=Cc1ccccc1C(=O)O	/	/	/	0.3	/	/
COc1ccccc1Nc1nnc(SCc2cc(=O)n3cc(C)ccc3n2)s1	-1.5	8.0	0.6	0.1	-0.8	1.1
COc1ccc(C(=O)NNC2=CC(=O)CC(C)(C)C2)cc1OC	4.3	-5.2	0.8	-0.2	26.2*	2.5
COc1cc2c(cc1OC)C(O)C(O)(CO)C(C(=O)O)C2c1cc(OC)c(OC)c(OC)c1 (configuration not stated)	/	/	/	-0.4	/	/
CN(C)S(=O)(=O)c1ccc(C(=O)NCCC(=O)N2CCCC2)cc1	/	8.7	/	0.2	0.8	/
CC(C)c1ccc(NC(=S)NNC(=O)c2cccs2)cc1	2.6	33.4	-0.7	3.7	5.3	0.7
CN=c1scc(-c2c[nH]c3ccccc23)n1C	-0.5	/	11.6*	-0.7	/	2.7
N#Cc1c(NC(=S)NC(=O)c2ccccc2)sc2c1CCN(CCc1ccccc1)C2	4.1	9.3	-0.7	/	156.9*	82.3*
C[C@H]1CC[C@@]2(O[C@H](CCO)C[C@@H](O)[C@@H]2O)O1	0.6	16.4	9.4*	0.9	?	0.6
Cc1cc(O)c(C=O)c2c1C(=O)Oc1c(CO)c(O)c3c(c1O2)C(O)OC3=O (configuration not stated)	53.1*	/	-0.2	/	/	40.0
O=C1OC(c2ccc(Cl)cc2)=C/C1=C/c1cccnc1	/	20.0	/	0.1	3.6	/
Cc1ccc(C)c(-n2c3nc(=O)[nH]c(=O)c-3cc3cc([N+](=O)[O-])ccc32)c1	45.4	/	6.2	1.7	/	12.3
COc1ccc(CN(C)C(=O)CSc2nnc(C3CC3)n2C2CC2)cc1	/	/	/	0.1	/	/
COCCOC(=O)c1cc(C(=O)c2cc(F)ccc2O)coc1=N	40.1	31.7	-0.2	-1.0	31.5*	119.8*
O=c1cc(N2CCc3ccccc3C2)[nH]c(=O)n1-c1ccc(Cl)cc1	4.0	20.6	-1.4	0.0	117.1*	-0.2
